Values after ≈ are worked out from the molar mass of the structure shown.
Legend:
[1] = test system: Meyerozyma guilliermondii; experiment: Antifungal activity against Candida guilliermondii; assay type: functional
Summary of the method: (§1)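 Broth microdilution in flat-bottom plates in RPMI 1640 with 2% glucose; inoculum 0.5 × 105 to 2.5 × 10^5 CFU/ml. MICs were read spectrophotometrically at 24 h. AMB endpoint: ≥90% growth reduction vs drug-free control well. Azole and CPF endpoint: 50% reduction in optical density. MFC was taken as the lowest concentration giving 99% killing.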

Candida parapsilosis [2] = experiment: Antifungal activity against Candida parapsilosis by EUCAST method; assay type: functional; details: Lodderomyces parapsilosis; summary of the method: as §1
[3] = test system: Meyerozyma guilliermondii; experiment: Antifungal activity against Candida guilliermondii by EUCAST method; assay type: functional; summary of the method: as §1
Trichosporon asahii = experiment: Antifungal activity against Trichosporon asahii; assay type: functional
Summary of the method: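 Nonfermentative yeasts were tested by the EUCAST microdilution recommendations with one change: plates were sealed and agitated at 350 rpm and 30°C for 48 h.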

Aspergillus fumigatus [4] = experiment: Antifungal activity against Aspergillus fumigatus; assay type: functional
Aspergillus flavus = experiment: Antifungal activity against Aspergillus flavus by EUCAST method; assay type: functional
Aspergillus niger = experiment: Antifungal activity against Aspergillus niger by EUCAST method; assay type: functional
Sporothrix schenckii [5] = experiment: Antifungal activity against Sporothrix schenckii by EUCAST method; assay type: functional
Summary of the method: (§2)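 Broth microdilution following the EUCAST reference procedure for spore-forming moulds, in flat-bottom plates with RPMI 1640 plus 2% glucose. Inoculum was 2 × 10^5 to 5 × 10^5 CFU/ml. MICs were read visually at 24 and 48 h as 100% growth reduction versus a drug-free control for polyenes and azoles. MEC was used for caspofungin. Tests were run in duplicate and repeated twice.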

Scedosporium apiospermum [6] = experiment: Antifungal activity against Scedosporium apiospermum by EUCAST method; assay type: functional; summary of the method: as §2
Curvularia australiensis [7] = experiment: Antifungal activity against Bipolaris australiensis; assay type: functional
Summary of the method: (§3)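 Dematiaceous fungi were tested by the EUCAST spore-forming mold reference procedure: flat-bottom microdilution plates, RPMI 1640 plus 2% glucose, inoculum 2 × 105 to 5 × 10^5 CFU/ml. Endpoints were read visually at 24 and 48 h. Polyenes and azoles: 100% growth reduction vs drug-free control. CPF: minimum effective concentration. Run in duplicate and repeated twice.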

Candida tropicalis = experiment: Antifungal activity against Candida tropicalis; assay type: functional; summary of the method: as §1
Cunninghamella [8] = experiment: Antifungal activity against Cunninghamella species; assay type: functional
Cunninghamella [9] = experiment: Antifungal activity against Cunninghamella species by EUCAST method; assay type: functional
[10] = Antifungal activity against Rhizopus microsporus var. oligosporus by EUCAST method; assay type: functional; summary of the method: as §2
Talaromyces marneffei = experiment: Antifungal activity against Penicillium marneffei; assay type: functional
Lichtheimia corymbifera [11] = experiment: Antifungal activity against Absidia corymbifera by EUCAST method; assay type: functional
Nakaseomyces glabratus = experiment: Antifungal activity against Candida glabrata by EUCAST method; assay type: functional; summary of the method: as §1
Candida albicans [12] = experiment: Antifungal activity against Candida albicans; assay type: functional; summary of the method: as §1
Fusarium solani = experiment: Antifungal activity against Fusarium solani; assay type: functional
Candida albicans [13] = experiment: Antifungal activity against Candida albicans by EUCAST method; assay type: functional; summary of the method: as §1
Rhizopus = experiment: Antifungal activity against Rhizopus species by EUCAST method; assay type: functional; summary of the method: as §2
Pichia kudriavzevii = experiment: Antifungal activity against Candida krusei by EUCAST method; assay type: functional; summary of the method: as §1
Lichtheimia corymbifera [14] = experiment: Antifungal activity against Absidia corymbifera; assay type: functional
Rhizomucor = experiment: Antifungal activity against Rhizomucor species by EUCAST method; assay type: functional; summary of the method: as §2
Scedosporium apiospermum [15] = experiment: Antifungal activity against Scedosporium apiospermum; assay type: functional; summary of the method: as §2
Clavispora lusitaniae = experiment: Antifungal activity against Candida lusitaniae by EUCAST method; assay type: functional; summary of the method: as §1
Sporothrix schenckii [16] = experiment: Antifungal activity against Sporothrix schenckii; assay type: functional; summary of the method: as §2
Aspergillus fumigatus [17] = experiment: Antifungal activity against Aspergillus fumigatus by EUCAST method; assay type: functional
Mucor hiemalis = experiment: Antifungal activity against Mucor hiemalis by EUCAST method; assay type: functional
Penicillium sp. = experiment: Antifungal activity against Penicillium species by EUCAST method; assay type: functional
Curvularia australiensis [18] = experiment: Antifungal activity against Bipolaris australiensis by EUCAST method; assay type: functional; summary of the method: as §3
Candida parapsilosis [19] = experiment: Antifungal activity against Candida parapsilosis; assay type: functional; details: Lodderomyces parapsilosis; summary of the method: as §1
Cryptococcus gattii = experiment: Antifungal activity against Cryptococcus neoformans var. gattii by EUCAST method; assay type: functional, Cryptococcus bacillisporus
Summary of the method: (§4)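 EUCAST yeast microdilution, modified for nonfermentative yeasts: plates were sealed and agitated at 350 rpm and 30°C for 48 h.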

[20] = Antifungal activity against Cryptococcus neoformans var. neoformans; assay type: functional; details: Cryptococcus deneoformans; summary of the method: as §4
Aspergillus terreus = experiment: Antifungal activity against Aspergillus terreus; assay type: functional
Mucor = experiment: Antifungal activity against Mucor species; assay type: functional

MIC (Candida parapsilosis [2]): 0.3 µg/mL (≈ 0.325 µM) | MIC [3]: 1 µg/mL (≈ 1.08 µM) | MIC (Aspergillus flavus): 1.51 µg/mL (≈ 1.63 µM) | MIC (Aspergillus niger): 1 µg/mL (≈ 1.08 µM) | MIC (Sporothrix schenckii [5]): 2.5 µg/mL (≈ 2.71 µM) | MIC (Scedosporium apiospermum [6]): 2.66 µg/mL (≈ 2.88 µM) | MIC (Cunninghamella [9]): 2.25 µg/mL (≈ 2.43 µM) | MIC [10]: 1 µg/mL (≈ 1.08 µM) | MIC (Lichtheimia corymbifera [11]): 1 µg/mL (≈ 1.08 µM) | MIC (Nakaseomyces glabratus): 0.41 µg/mL (≈ 0.444 µM) | MIC (Candida albicans [13]): 0.12 µg/mL (≈ 0.13 µM) | MIC (Rhizopus): 2.08 µg/mL (≈ 2.25 µM) | MIC (Pichia kudriavzevii): 0.51 µg/mL (≈ 0.552 µM) | MIC (Rhizomucor): 0.58 µg/mL (≈ 0.628 µM) | MIC (Clavispora lusitaniae): 1.16 µg/mL (≈ 1.26 µM) | MIC (Aspergillus fumigatus [17]): 0.69 µg/mL (≈ 0.747 µM) | MIC (Mucor hiemalis): 0.86 µg/mL (≈ 0.931 µM) | MIC (Penicillium sp.): 0.75 µg/mL (≈ 0.812 µM) | MIC (Curvularia australiensis [18]): 1 µg/mL (≈ 1.08 µM) | MIC (Cryptococcus gattii): 0.66 µg/mL (≈ 0.714 µM)
Compound: C[C@@H]1[C@H](O)[C@@H](C)/C=C/C=C/C=C/C=C/C=C/C=C/C=C/[C@H](O[C@@H]2O[C@H](C)[C@@H](O)[C@H](N)[C@@H]2O)C[C@@H]2O[C@](O)(C[C@@H](O)C[C@@H](O)[C@H](O)CC[C@@H](O)C[C@@H](O)CC(=O)O[C@H]1C)C[C@H](O)[C@H]2C(=O)O [AMPHOTERICIN B]
MFC [1]: 2 µg/mL (≈ 2.16 µM) | MFC (Trichosporon asahii): 4 µg/mL (≈ 4.33 µM) | MFC (Aspergillus fumigatus [4]): 0.5 µg/mL (≈ 0.541 µM) | MFC (Curvularia australiensis [7]): 1 µg/mL (≈ 1.08 µM) | MFC (Candida tropicalis): 0.5 µg/mL (≈ 0.541 µM) | MFC (Cunninghamella [8]): > 8 µg/mL | MFC (Talaromyces marneffei): > 4 µg/mL | MFC (Candida albicans [12]): 2 µg/mL (≈ 2.16 µM) | MFC (Fusarium solani): > 8 µg/mL | MFC (Lichtheimia corymbifera [14]): 1 µg/mL (≈ 1.08 µM) | MFC (Scedosporium apiospermum [15]): > 8 µg/mL | MFC (Sporothrix schenckii [16]): > 8 µg/mL | MFC (Candida parapsilosis [19]): 4 µg/mL (≈ 4.33 µM) | MFC [20]: 1 µg/mL (≈ 1.08 µM) | MFC (Aspergillus terreus): > 4 µg/mL | MFC (Mucor): 1 µg/mL (≈ 1.08 µM)

— ChEMBL document CHEMBL1275524, “Activities of antifungal agents against yeasts and filamentous fungi: assessment according to the methodology of the European Committee on Antimicrobial Susceptibility Testing” (2008)
